Consider one compound from ChEMBL document CHEMBL4002590, “Design and Synthesis of a Pan-Janus Kinase Inhibitor Clinical Candidate (PF-06263276) Suitable for Inhaled and Topical Delivery for the Treatment of Inflammatory Diseases of the Lungs and Skin” (J Med Chem, 2017).

In brackets after ≈: the same amount, converted by molar mass. Activity calls are given as the source filed them. No cut-off for these calls is given here. Some results are limits rather than exact numbers.

Series [1] deals with T1, JAK1/TYK2 (Homo sapiens) (UniProt P23458+P29597).
For series [2], the system named is Mus musculus. In words: In vivo inhibition of JAK1/JAK2 in Balb/c mouse assessed as inhibition of IL-6 induced STAT3 phosphorylation in lungs at 10 ug, it pretreated for 15 mins followed by IL-6 stimulation measured after 30 mins by ELISA relative to control. The format is functional. A digest of the protocol: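 Intratracheal dosing in mouse, then IL-6 given i.t.; phosphorylated STAT3 quantified in lung. Percent inhibition ± 95% CI from the difference in geometric means between vehicle/IL-6 and vehicle/saline groups; N = 6.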
(ELISA stands for enzyme-linked immunosorbent assay.)

Series [3] has as its system Mus musculus. In words: In vivo receptor occupancy at JAK1 in Balb/c mouse lungs at 10 to 100 ug, it measured after 4 hrs. The format is functional, organism-based. Put shortly:
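JAK1 target occupancy in mouse lung measured over time after i.t. administration of 10 μg or 100 μg.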

The nature of series [4]: Thermodynamic solubility of the compound in pH 7.4 water buffer using crystalline solid sample. As to conditions: read-out: Therm_solubility. The class given is physicochemical. Put shortly:
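Thermodynamic solubility measured from crystalline solid in water buffered at pH 7.4.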

For a further series, the target named is hERG (KCNH2) (Homo sapiens, UniProt Q12809). In words: Inhibition of human ERG at 1 uM. A digest of the protocol: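 hERG potassium current measured with compound at 1 μM.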
hERG (KCNH2), sequence (Q12809 whole entry): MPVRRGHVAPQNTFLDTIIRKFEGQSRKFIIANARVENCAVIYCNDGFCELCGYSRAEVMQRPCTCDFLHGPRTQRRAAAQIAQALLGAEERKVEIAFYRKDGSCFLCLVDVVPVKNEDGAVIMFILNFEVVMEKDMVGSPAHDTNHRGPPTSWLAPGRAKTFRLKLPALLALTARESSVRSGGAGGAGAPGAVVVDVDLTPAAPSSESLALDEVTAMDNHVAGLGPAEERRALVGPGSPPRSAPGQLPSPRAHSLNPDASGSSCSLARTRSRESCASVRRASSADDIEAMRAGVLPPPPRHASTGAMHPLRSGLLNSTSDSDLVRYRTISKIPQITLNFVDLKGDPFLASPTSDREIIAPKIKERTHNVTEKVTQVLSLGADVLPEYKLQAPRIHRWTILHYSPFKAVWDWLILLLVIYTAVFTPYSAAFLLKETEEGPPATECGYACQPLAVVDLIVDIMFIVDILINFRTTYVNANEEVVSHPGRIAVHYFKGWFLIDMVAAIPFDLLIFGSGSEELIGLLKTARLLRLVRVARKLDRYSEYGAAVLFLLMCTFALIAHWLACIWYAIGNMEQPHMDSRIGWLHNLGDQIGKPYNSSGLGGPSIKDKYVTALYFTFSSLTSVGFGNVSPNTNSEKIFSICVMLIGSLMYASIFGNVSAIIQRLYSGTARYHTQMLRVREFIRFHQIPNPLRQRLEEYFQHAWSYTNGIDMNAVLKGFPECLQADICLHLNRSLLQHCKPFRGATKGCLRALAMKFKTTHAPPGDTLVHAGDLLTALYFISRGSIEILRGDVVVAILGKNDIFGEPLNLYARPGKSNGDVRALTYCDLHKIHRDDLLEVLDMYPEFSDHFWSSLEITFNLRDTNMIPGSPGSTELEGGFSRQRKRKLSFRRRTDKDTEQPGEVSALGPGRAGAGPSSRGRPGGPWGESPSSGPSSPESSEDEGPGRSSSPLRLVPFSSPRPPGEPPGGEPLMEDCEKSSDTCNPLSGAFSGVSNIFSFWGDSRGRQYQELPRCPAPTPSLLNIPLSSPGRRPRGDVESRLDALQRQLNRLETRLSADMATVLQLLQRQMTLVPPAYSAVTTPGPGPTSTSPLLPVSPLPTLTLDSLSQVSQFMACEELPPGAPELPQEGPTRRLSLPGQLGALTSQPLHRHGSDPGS
For series [5], the target named is T2, Tyrosine-protein kinase JAK3 (Homo sapiens, UniProt P52333).
T2 sequence (P52333 whole entry): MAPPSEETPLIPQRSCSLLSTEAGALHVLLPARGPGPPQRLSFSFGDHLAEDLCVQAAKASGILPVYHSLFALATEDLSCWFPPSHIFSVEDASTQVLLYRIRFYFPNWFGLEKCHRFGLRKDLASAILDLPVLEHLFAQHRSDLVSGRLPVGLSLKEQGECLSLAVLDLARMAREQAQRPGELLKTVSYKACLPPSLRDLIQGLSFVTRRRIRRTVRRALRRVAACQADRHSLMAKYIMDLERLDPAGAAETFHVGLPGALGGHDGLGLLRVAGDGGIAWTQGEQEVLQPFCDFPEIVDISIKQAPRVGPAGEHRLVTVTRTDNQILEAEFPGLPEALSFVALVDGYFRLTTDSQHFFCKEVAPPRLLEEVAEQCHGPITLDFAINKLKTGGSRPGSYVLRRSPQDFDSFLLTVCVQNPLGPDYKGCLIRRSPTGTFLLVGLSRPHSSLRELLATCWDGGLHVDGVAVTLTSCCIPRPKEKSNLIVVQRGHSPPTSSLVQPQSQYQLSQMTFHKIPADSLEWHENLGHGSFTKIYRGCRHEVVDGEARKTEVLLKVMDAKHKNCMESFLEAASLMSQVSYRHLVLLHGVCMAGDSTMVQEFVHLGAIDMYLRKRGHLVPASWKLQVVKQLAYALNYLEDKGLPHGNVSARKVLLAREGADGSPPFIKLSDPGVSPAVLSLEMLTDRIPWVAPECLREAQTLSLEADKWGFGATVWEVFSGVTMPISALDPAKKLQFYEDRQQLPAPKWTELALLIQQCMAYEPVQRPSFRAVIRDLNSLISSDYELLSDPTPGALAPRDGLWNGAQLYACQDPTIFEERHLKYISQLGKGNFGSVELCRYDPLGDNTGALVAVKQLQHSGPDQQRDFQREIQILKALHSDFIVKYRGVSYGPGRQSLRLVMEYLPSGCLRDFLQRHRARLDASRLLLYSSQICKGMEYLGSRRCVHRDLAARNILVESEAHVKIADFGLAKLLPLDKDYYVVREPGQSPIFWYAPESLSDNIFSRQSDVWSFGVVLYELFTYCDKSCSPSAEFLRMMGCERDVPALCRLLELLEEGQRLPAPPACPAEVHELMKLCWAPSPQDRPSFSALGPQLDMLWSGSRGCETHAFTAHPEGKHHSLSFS
Put plainly: Inhibition of GST tagged human recombinant JAK3 catalytic domain expressed in baculovirus using peptide substrate preincubated for 60 mins followed by substrate addition and measured after 60 mins by microfluidic assay. Put shortly: (§1)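 Caliper microfluidic assay of peptide-substrate phosphorylation by the relevant JAK enzyme, run at 1 mM ATP; IC50 values are geometric means of at least three determinations.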

Series [6] can be described thus: Plasma protein binding in rat at 0.5 mg/kg, iv. The format is ADME, organism-based. As to conditions: read-out: PPB.
Series [7] addresses T1, JAK1/TYK2 (Homo sapiens). This is another data set of the same source.
Series [8] deals with Mus musculus. Put plainly: In vivo inhibition of JAK2 homodimer in Balb/c mouse assessed as inhibition of GM-CSF induced STAT5 phosphorylation in blood at 100 ug, it for 12 consecutive days. The format is functional. Put shortly: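 After i.t. dosing in mouse, GM-CSF-induced phosphorylated STAT5 measured in blood; percent inhibition ± 95% CI from geometric means versus vehicle groups; N = 3.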

The next series relates to Salmonella typhimurium. Put plainly: Genotoxicity in Salmonella typhimurium by Ames test. The format is toxicity. As to conditions: salmonella enterica subsp. enterica serovar typhimurium. On the technique in general: In the Ames test, an excess of revertant colonies over the control signals mutagenicity.
The target in series [9] is Tyrosine-protein kinase JAK2 (Homo sapiens, UniProt O60674). Put plainly: Inhibition of JAK2 homodimer in human whole blood assessed as inhibition of GM-CSF induced STAT5 phosphorylation preincubated for 45 mins followed by GM-CSF addition and measured after 20 mins by flow cytometric analysis. On the technique in general: Flow cytometry measures light scatter and fluorescence of single cells or particles in a stream.
Tyrosine-protein kinase JAK2, sequence (O60674 whole entry): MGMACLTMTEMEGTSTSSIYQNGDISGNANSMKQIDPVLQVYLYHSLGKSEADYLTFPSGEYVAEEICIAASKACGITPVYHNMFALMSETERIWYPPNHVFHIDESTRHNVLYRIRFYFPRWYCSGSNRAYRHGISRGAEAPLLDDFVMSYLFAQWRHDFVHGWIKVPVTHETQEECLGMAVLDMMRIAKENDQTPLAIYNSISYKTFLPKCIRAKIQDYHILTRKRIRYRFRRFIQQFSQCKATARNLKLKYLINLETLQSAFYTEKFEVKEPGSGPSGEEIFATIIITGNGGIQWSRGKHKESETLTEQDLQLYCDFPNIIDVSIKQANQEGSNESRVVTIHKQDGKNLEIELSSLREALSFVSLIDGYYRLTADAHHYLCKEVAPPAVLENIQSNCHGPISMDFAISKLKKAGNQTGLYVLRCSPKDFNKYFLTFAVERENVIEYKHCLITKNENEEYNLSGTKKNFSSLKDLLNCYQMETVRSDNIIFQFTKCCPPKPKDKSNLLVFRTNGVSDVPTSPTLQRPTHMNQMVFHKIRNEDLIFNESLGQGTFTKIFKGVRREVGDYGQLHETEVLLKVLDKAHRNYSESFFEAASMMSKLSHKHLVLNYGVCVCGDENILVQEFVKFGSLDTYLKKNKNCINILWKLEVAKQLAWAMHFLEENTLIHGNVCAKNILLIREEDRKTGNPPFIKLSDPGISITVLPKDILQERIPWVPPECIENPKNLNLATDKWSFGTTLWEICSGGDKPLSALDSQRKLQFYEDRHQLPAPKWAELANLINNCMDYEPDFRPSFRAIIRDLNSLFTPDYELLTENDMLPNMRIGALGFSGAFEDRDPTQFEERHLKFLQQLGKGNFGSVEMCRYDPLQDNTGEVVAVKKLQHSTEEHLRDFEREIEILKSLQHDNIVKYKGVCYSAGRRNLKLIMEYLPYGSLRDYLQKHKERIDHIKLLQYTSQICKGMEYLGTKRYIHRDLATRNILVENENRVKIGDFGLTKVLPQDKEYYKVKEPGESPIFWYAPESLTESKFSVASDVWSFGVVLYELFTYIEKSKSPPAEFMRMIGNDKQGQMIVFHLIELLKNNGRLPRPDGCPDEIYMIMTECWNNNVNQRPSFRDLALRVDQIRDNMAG

For another series, the system named is Canis familiaris. In words: Unbound clearance in dog at 0.1 mg/kg, iv administered as 30 mins infusion. The format is ADME, organism-based, Canis lupus familiaris. As to conditions: in vivo, 0.5 h.
A further series deals with JAK3/JAK1 (Homo sapiens) (UniProt P52333+P23458).
The target of series [10] is Non-receptor tyrosine-protein kinase TYK2 (Homo sapiens, UniProt P29597). In words: Inhibition of Tyk2 (unknown origin) using peptide substrate preincubated for 60 mins followed by substrate addition and measured after 60 mins by microfluidic assay. A digest of the protocol:
as §1

Series [11] can be described thus: Chemical stability at room temperature up to 6 weeks. The class given is physicochemical. As to conditions: 1008 h. Put shortly:
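Crystalline solid stored at room temperature and at 40 °C/75% relative humidity for up to 6 weeks; chemical stability assessed.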

Series [12] is described as follows: Chemical stability in lactose using micronized sample up to 4 weeks. As to conditions: 672 h. The class given is physicochemical. Put shortly:
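Jet-milled (micronized, ~2 μm) material blended with lactose and monitored for chemical and physical stability for up to 4 weeks.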

Non-receptor tyrosine-protein kinase TYK2, sequence (P29597 whole entry): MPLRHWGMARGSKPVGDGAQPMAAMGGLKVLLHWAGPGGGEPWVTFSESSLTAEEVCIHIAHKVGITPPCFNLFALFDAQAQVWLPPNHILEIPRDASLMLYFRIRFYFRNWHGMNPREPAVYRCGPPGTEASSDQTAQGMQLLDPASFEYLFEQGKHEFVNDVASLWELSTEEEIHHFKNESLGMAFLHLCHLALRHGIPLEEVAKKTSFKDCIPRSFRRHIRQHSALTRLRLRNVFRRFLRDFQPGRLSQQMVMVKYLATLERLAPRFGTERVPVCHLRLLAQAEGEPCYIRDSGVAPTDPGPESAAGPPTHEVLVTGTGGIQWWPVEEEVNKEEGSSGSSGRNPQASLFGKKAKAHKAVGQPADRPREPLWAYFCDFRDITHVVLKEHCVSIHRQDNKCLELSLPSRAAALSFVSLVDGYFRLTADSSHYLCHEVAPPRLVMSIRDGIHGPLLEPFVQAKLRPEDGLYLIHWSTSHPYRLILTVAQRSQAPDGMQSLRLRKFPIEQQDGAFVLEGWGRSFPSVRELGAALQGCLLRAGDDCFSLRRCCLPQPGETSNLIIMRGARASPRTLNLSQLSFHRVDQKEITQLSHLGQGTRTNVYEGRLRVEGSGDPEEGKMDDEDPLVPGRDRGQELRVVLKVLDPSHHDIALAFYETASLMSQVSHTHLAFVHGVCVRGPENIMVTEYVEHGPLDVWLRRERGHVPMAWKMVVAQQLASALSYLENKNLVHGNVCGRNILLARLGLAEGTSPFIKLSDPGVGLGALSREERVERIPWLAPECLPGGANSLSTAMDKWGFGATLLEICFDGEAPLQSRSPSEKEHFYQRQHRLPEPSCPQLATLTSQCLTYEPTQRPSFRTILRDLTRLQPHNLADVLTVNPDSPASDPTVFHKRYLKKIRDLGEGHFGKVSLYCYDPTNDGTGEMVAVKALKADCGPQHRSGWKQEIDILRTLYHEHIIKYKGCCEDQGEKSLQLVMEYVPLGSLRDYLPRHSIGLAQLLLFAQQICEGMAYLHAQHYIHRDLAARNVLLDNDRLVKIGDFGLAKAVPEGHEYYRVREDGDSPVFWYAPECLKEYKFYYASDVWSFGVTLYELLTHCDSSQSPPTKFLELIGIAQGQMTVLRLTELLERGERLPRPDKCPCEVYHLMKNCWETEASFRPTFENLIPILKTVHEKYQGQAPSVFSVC

What is called inhibition is the change of the read-out against control, counted positive when it falls. Low values mean a response near the control, high ones a response far below the control. As a reminder, the IC50 is the concentration that gives 50% inhibition. Consider `CCc1cc(O)c(F)cc1-c1ccc2c(-c3nc4c([nH]3)CCN(C(=O)c3cnc(N5CCCCC5)cn3)C4)n[nH]c2c1`, for which the figures for the fIC50 on JAK1/TYK2 (Homo sapiens) [1], on JAK1/TYK2 (Homo sapiens) [7] and at JAK3/JAK1 (Homo sapiens) were 4.2 nM, 0.62 nM and 1.8 nM, respectively. In addition, the “inhibition (INH)” value was 100% in the series with Mus musculus [2] and under 50% in the series on Mus musculus [8]. Further, the result with Mus musculus [3] was Active. Also, the solubility thermodynamic in series [4] stood at 0.5 µM (≈ 0.283 µg/mL). At hERG (KCNH2), this compound gave an inhibition at 1 µM of under 1%. The half-maximal inhibitory concentration (IC50) was 0.0599 µM in [5], 5.2 µM in [9] and 0.0297 µM in series [10]. Moreover, the fraction unbound in series [6] is at most 0.001. In addition, the Activity entry in the series on Salmonella typhimurium is given as “Non-Toxic”. In addition, the CL free in the series on Canis familiaris was over 1080 L/h/kg. The Stability result in [11] and in series [12] was “Stable” in each case.
